According to paper PMC6901019 (Antiviral research, 2019):
Read-outs that look alike come from different tables or passages of the source.

Assays:
[1] = target: HIV-1 CA CTD (Human immunodeficiency virus type 1 group M subtype B, UniProt P12493); assay: HTRF-based CAI binding competition assay; details: for inhibition at 50 µM: read-out: inhibition of CA CTD-CAI HTRF signal
[2] = system: HIV-1; details: cited from earlier work
[3] = target: CAI-biotin peptide (biotinylated capsid assembly inhibitor peptide); assay: BLI
[4] = target: GST-tagged HIV-1 capsid C-terminal domain (GST-CA CTD) (HIV-1); assay: AlphaScreen or HTRF
[5] = target: WT CA protein (Human immunodeficiency virus type 1 group M subtype B, UniProt P12493); assay: In vitro CA assembly assay; format: biochemical, HIV-1; details: 50 μM CA-WT, NaCl-dependent assembly, OD 350 nm
Method in brief: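 Full-length WT CA (E. coli, pET11a) was dialysed into 50 mM sodium phosphate, pH 8.0, and mixed with test compound in 500 μl of that buffer. Assembly was started by adding 500 μl of the same buffer containing 4 M NaCl, pH 8.0. OD350 was read every 20 s for 30 min.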

[6] = system: C8166 cells; assay: MTT cytotoxicity assay; format: cell-based, Human; details: 3 days
Method in brief: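 C8166 T cells were maintained in RPMI 1640 with 10% FBS, penicillin and streptomycin. They were seeded at 4×10^4/well with serially diluted test compound and kept at 37°C, 5% CO2. Viability was measured by MTT after 3 days, and the 50% cytotoxic concentration was calculated.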

[7] = system: Gag polyprotein processing; assay: Anti-p24 western blot of infected MT-4 cell lysates; format: cell-based; details: MT-4 cells, 3 days of HIV-1IIIB replication, anti-p24 immunoblotting

Compound: C[C@H](CCC(=O)NCCS(=O)(=O)O)[C@H]1CC[C@H]2[C@@H]3[C@H](O)C[C@@H]4C[C@H](O)CC[C@]4(C)[C@H]3C[C@H](O)[C@]12C [TA, taurocholic acid]
- inhibition at 50 µM [1]: < 20%

Compound: Cc1[nH]c2ccccc2c1CC(=O)N[C@@H](Cc1ccccc1)C(=O)N(C)c1ccccc1 [PF-3450074 (PF74)]
- EC50 ([2]; ref Blair et al., 2010, Shi et al., 2011): 0.3 to 0.6 µM

Compound: GST-tagged HIV-1 capsid C-terminal domain (GST-CA CTD) (domain or fragment)
- Kd [3]: 0.007 µM
- koff [3]: 0.000152 s⁻¹

Compound: CO[C@H]1[C@H](OC(=O)c2ccc(C)[nH]2)[C@H](O)[C@@H](Oc2ccc3c(O)c(NC(=O)c4c[nH]c(C(=O)Nc5c(O)c6ccc(O[C@H]7OC(C)(C)[C@@H](OC)[C@H](OC(=O)c8ccc(C)[nH]8)[C@@H]7O)c(C)c6oc5=O)c4C)c(=O)oc3c2C)OC1(C)C [Coumermycin A1]
- EC50 ([2]; ref Chen et al., 2016, Vozzolo et al. 2010): 8 µM

Compound: Cc1ccc(NC(=O)NCCSCc2ccc(CN(C)C)o2)cc1Cl [CAP-1]
- EC50 ([2]; ref Tang et al. 2003): ~70 µM

Compound: Cc1ccnc(SCc2nc3ccccc3s2)n1 [BMMP]
- EC50 ([2]; ref Urano et al., 2011): 20 to 50 µM

Compound: untagged CAI peptide (capsid assembly inhibitor)
- IC50 [4]: 6.5 µM

Compound: C[C@H](CCC(=O)NCC(=O)O)[C@H]1CC[C@H]2[C@@H]3CC[C@@H]4C[C@H](O)CC[C@]4(C)[C@H]3C[C@H](O)[C@]12C [GDC, glycodeoxycholate]
- EC50 ([2]; ref Lampel et al., 2015): 3.12 µM
- inhibition at 50 µM [1]: < 20%

Compound: CC(=O)Nc1cccc(-n2c(=O)n(C3CC3)c(=O)c3c(Nc4ccc(I)cc4F)n(C)c(=O)c(C)c32)c1 [trametinib]
- inhibition at 50 µM [1]: < 3.2%

Compound: Cc1cc(C=C2C(=O)C=CC2=O)cc(C)c1O [TX-1918]
- effect on in vitro CA assembly [5]: inhibited CA assembly in vitro
- CC50 [6]: 20.8 µM
- effect on CA p24 production / Gag Pr55 processing [7]: significant reductions in proteolyzed CA p24 with increasing concentrations
- inhibition of CA CTD-CAI HTRF signal ([1]; compound at 50 μM): > 70%

Compound: O=c1c2ccccc2[se]n1-c1ccccc1 [Ebselen]
- EC50 ([2]; ref Thenin-Houssier et al., 2016): 3.37 µM
- inhibition at 50 µM [1]: < 3.2%
